Only some compounds are listed: those with a hit (about 2.5% of all), similar ones and a draw of the others.
TRPN1 ag: activates the zebrafish TRPN1 channel. HEK293 zebrafish TRPN1-YFP, Fluo-8 calcium fluorescence; 100% = response to 87 µM carbachol. activation, % at 3 µM. hit rate 0.18% among 220,000;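 active means activation above its plate's cutoff, the mean activation of test wells on that plate plus 3 SD, cut at about 19% in these data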;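 further: 0% = DMSO alone and 100% = 87 µM carbachol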
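Control set: carbachol 87 µM as high control, DMSO as low control; system: HEK293 stable line with zebrafish TRPN1-YFP; read-out: % activation versus carbachol response; detection: intracellular calcium fluorescence with Fluo-8; doses: single test compound dose, 3 µM nominal, 0.3% DMSO; schedule: dye 1 h 37 °C plus 30 min RT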
TRPML3 ag: agonists of human TRPML3 channel. Q8TDD5. HEK293 TRPML3-YFP, Fluo-8 calcium fluorescence; 100% = the carbachol control signal. activation, % at 3 µM. hit rate 0.29% among 220,000. AID 1448;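 active means activation above its plate's cutoff, the mean activation of the plate's test wells plus 3 SD, cut at about 12% in these data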;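 further: 0% = DMSO only wells and 100% = carbachol wells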
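Material: HEK293 cells stably carrying human TRPML3-YFP; compound dosing: single dose, 3 µM final nominal compound, 0.3% DMSO final; incubation: 1-h 37 °C dye load, 5-s basal, 120-s post-compound reads; technique: Fluo-8 intracellular calcium fluorescence, excitation 470-495 nm, emission 515-575 nm; read-out basis: percent activation from peak-to-basal fluorescence ratio, scaled between DMSO and carbachol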
OX1R antag-1: blocks the human orexin 1 receptor; O43613; CHO/OX1R cells, Fluo-8 calcium fluorescence, orexin A; inhibition, % at 5 µM; hit rate 0.43% among 330,000; AID 434989;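 active means inhibition above its plate's threshold, mean inhibition of all tested compounds on the plate plus 3 SD, cut at about 37% in these data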;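 further: 0% = orexin A challenge wells and 100% = SB-334867-A antagonist wells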
Target sequence (O43613 whole entry, looked up): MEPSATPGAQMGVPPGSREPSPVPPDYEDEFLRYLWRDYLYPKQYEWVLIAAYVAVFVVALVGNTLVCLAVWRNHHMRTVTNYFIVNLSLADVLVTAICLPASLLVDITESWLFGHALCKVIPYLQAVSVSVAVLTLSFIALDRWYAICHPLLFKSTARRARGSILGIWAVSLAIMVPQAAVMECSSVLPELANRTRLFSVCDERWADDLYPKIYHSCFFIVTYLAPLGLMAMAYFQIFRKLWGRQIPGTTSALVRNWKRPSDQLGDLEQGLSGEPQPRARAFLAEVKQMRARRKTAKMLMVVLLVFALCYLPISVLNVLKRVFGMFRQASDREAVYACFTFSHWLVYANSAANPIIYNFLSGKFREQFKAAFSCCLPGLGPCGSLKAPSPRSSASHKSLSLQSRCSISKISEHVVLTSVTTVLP
CHO parental Ca: signal in parental CHO cells, OX1R antagonist counter-screen; hit rate 0.63% among 330,000; inhibition, % at 5.6 µM; parental CHO-K1, ATP-induced calcium, Fluo-8 fluorescence;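 active means inhibition above that plate's mean sample inhibition plus 3 SD, cut at about 26% in these data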;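 further: 0% = ATP-challenged DMSO wells and 100% = DMSO wells without ATP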
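test system = CHO parental line | reagent = ATP stimulus | measured by = intracellular calcium via Fluo-8 no-wash fluorescent dye | control set = ATP and no-ATP DMSO wells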
OX1R antag-2: blocks the human orexin 1 receptor; O43613; OX1R-expressing cells, FRET antagonist read-out; inhibition, % at 6.6 µM; hit rate 1.8% among 330,000; AID 485270; in the data active means inhibition mostly above about 38%, no sharp cut-off; inactive means mostly below about 40%;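 further: 0% = agonist challenge alone and 100% = reference antagonist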
OX1R Ca confirm: OX1R (human) antagonism, confirmed. shares compounds with OX1R antag-1. CHO/OX1R cells, orexin A calcium Fluo-8 fluorescence. inhibition, % at 5 µM. hit rate 38% among 1,100; in the data active means inhibition above about 29%;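 further: 0% = agonist challenge alone and 100% = reference antagonist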
CHO Ca triplic: counter-screen: parental CHO calcium response change, triplicate. shares compounds with OX1R antag-1. parental CHO-K1, ATP-induced calcium, Fluo-8 fluorescence. hit rate 9.3% among 1,100. inhibition, % at 5.6 µM. AID 492965;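 active means inhibition above a per-plate limit, the mean inhibition of that plate's test compounds plus 3 SD, cut at about 25% in these data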;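 further: 0% = ATP challenge with DMSO and 100% = DMSO without ATP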
Active calls of the source: *; x = no result shown.

SMILES	TRPN1 ag	TRPML3 ag	OX1R antag-1	CHO parental Ca	OX1R antag-2	OX1R Ca confirm	CHO Ca triplic
O=c1[nH]nc(Cc2ccc(-c3ccccc3Cl)o2)c2ccccc12	0	0	47*	24	64	4	-6
COCCCNC(=O)CN(c1cc(Cl)ccc1OC)S(C)(=O)=O	0	1	-3	-4	1	x	x
CCCc1ccc(C(=O)NC(=O)c2ccccc2O)cc1	20*	11	27	10	23	9	73*
COC(=O)c1ccc(N2CCC(c3cc(-c4ccc(OC)cc4)n[nH]3)CC2)c([N+](=O)[O-])c1	1	0	-13	-1	27	x	x
Cc1nc2ccc(NS(=O)(=O)c3c(F)cc(F)cc3Br)cc2s1	x	x	38	-2	13	15	16
O=C(COC(=O)Cc1ccc(Br)cc1)NCc1ccc(F)cc1	-2	-1	-10	-3	10	x	x
COc1ccc(/C=C/c2nc(S(=O)(=O)c3ccccc3)c(NCCCN(C)C)o2)cc1OC	x	x	-18	-25	11	x	x
O=C(Nc1ccc(O)cc1)c1c(O)c2c([nH]c1=O)CCCC2	1	1	x	x	x	x	x
COC(=O)C(Cc1ccccc1)NC(=O)CCc1c[nH]c2ccccc12 (stereo not given)	x	x	39	4	10	37*	8
CCN1C(=O)C(=O)c2cc(C)ccc21	x	x	-8	-6	25	x	x
COc1ccc(CN(C)c2ccc(S(=O)(=O)N3CCN(C)CC3)cc2[N+](=O)[O-])cc1OC	x	x	46*	6	24	3	65*
CS(=O)(=O)N1CCC(NC(=O)Nc2ccc(OC(F)(F)F)cc2)CC1	x	x	4	-5	7	x	x
CC(C(=O)Nc1ccccc1C(F)(F)F)N1CCN(C)CC1 (stereo not given)	x	x	-1	-8	11	x	x
Cc1cc(O)ccc1N1C(=O)c2cccc3cc([N+](=O)[O-])cc(c23)C1=O	0	0	-26	-15	59	x	x
O=S(=O)(Nc1nc2ccccc2nc1Cl)c1ccccc1C(F)(F)F	x	x	-1	1	16	x	x
OC(CNCCc1ccc(C(F)(F)F)cc1)COc1cccc2ccccc12 (stereo not given)	0	1	2	25	8	x	x
CCC(=O)Nc1nnc(SCC(=O)NC2CCCC2)s1	x	x	5	-2	10	x	x
CN(C(=O)COC(=O)c1nc(Cl)c(Cl)c(Cl)c1Cl)C1CCS(=O)(=O)C1 (stereo not given)	0	0	x	x	x	x	x
CCc1c(C)sc(NC(=O)c2noc(C)c2[N+](=O)[O-])c1C#N	0	1	-8	-6	11	x	x
COc1ccc(C2=NN(c3ccc(C=O)cc3)C(c3ccccc3)C2)cc1 (stereo not given)	x	x	-37	-21	12	x	x
CC(Oc1ccc(Br)cc1Cl)C(=O)Nc1ccncc1 (stereo not given)	x	x	31	25	5	33*	14
Nc1cnccc1Oc1cccc(C(F)(F)F)c1	x	x	6	7	10	x	x
COc1ccc(Cl)cc1NC(=O)c1[nH]nc(OC)c1[N+](=O)[O-]	1	1	105*	10	15	-1	-4
Cc1cc(NS(=O)(=O)c2ccc(NC(=O)CN3C(=O)NC(C)(c4ccccc4)C3=O)cc2)nc(C)n1 (stereo not given)	x	x	26	-4	21	4	1
CC(C)N1C(=O)S/C(=C/c2ccc3c(c2)n(C)c(=O)n3C)C1=O	1	1	-16	-16	23	x	x
Cc1ccc(CN(C)C(=O)c2cc(S(=O)(=O)N3CCOCC3)ccc2F)o1	x	x	-28	-8	-1	x	x
COc1ccc(OC)c(NC(=O)CSc2nc3n[nH]c(C)c3c(=N)n2-c2cccc(Cl)c2C)c1	x	x	-14	0	18	x	x
Cc1c(Nc2ccc(C=O)cc2)c(=O)n(-c2ccccc2)n1C	-1	0	-13	3	13	x	x

Assay outcomes (PubChem BioAssay)
